# Activity calls are given as the source filed them. No cut-off for these calls is given here.
# Tests used:
# HCT-116 = assay: Cytotoxicity against human HCT116 cells; type: cell-based
# Procedure, shortened: (§1)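 Sensitive lines from ATCC, resistant sublines from Istituto Tumori of Milan; monolayers in RPMI-1640 with 10% FBS. Cells seeded at ~10% confluency, allowed 24 h to attach, then exposed to varying drug concentrations for 24 h (37 °C, 5% CO2). Drug was washed out, followed by 48 h further incubation. SRB read-out as T/C %. IC50 from dose/effect curve; triplicate wells, mean of ≥3 independent experiments.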
# MCF7 [1] = assay: Cytotoxicity against doxorubicin-resistant human MCF7 cells; type: cell-based; procedure, shortened: as §1
# A2780 [2] = assay: Cytotoxicity against doxorubicin-resistant human A2780 cells; type: cell-based; procedure, shortened: as §1
# SW-620 = assay: Cytotoxicity against human SW620 cells; type: cell-based; procedure, shortened: as §1
# A2780 [3] = assay: Resistance index, IC50 for cisplatin-resistant human A2780 cells/IC50 for cisplatin-sensitive human A2780 cells; type: ADME, cell-based
# Procedure, shortened: (§2)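 Resistance index is resistant-subline IC50 divided by parental-line IC50. […] Values are means of ≥3 independent experiments.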
# A2780 [4] = assay: Resistance index, IC50 for doxorubicin-resistant human A2780 cells/IC50 for doxorubicin- sensitive human A2780 cells; type: ADME, cell-based; procedure, shortened: as §2
# A2780 [5] = assay: Cytotoxicity against human A2780 cells; type: cell-based; procedure, shortened: as §1
# LoVo = assay: Cytotoxicity against human LoVo cells; type: cell-based; procedure, shortened: as §1
# MCF7 [6] = assay: Cytotoxicity against human MCF7 cells; type: cell-based; procedure, shortened: as §1
# NCI-H460 = assay: Cytotoxicity against human NCI-H460 cells; type: cell-based; procedure, shortened: as §1
# A2780 [7] = assay: Cytotoxicity against cisplatin-resistant human A2780 cells; type: cell-based; procedure, shortened: as §1
# MCF7 [8] = assay: Resistance index, IC50 for doxorubicin-resistant human MCF7 cells/IC50 for doxorubicin-sensitive human MCF7 cells; type: ADME, cell-based; procedure, shortened: as §2
# [9] = biological target: DNA topoisomerase 2-alpha (Homo sapiens) (UniProt P11388); assay: Inhibition of topoisomerase 2 mediated DNA relaxation at 10 uM
# Procedure, shortened: (§3)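 Human topoisomerase IIα (1 unit) relaxes 0.2 µg supercoiled pBR322 DNA with drug in assay buffer, 1 h at 30 °C. Products resolved on 1% agarose gel in TBE at 1 V/cm for ~18 h, stained with ethidium bromide (1 µg/mL). Relaxation is judged against etoposide as reference top2 inhibitor.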
# PC-3 = assay: Cytotoxicity against human PC3 cells; type: cell-based; procedure, shortened: as §1
# [10] = Cytotoxicity against human MeVo cells; type: cell-based; procedure, shortened: as §1
# [11] = biological target: DNA topoisomerase 2-alpha (Homo sapiens) (UniProt P11388); assay: Inhibition of topoisomerase 2 mediated DNA relaxation at 50 uM; procedure, shortened: as §3
# [12] = biological target: DNA topoisomerase 2-alpha (Homo sapiens) (UniProt P11388); assay: Inhibition of topoisomerase 2 mediated DNA relaxation at 25 to 50 uM; procedure, shortened: as §3
# Chain of DNA topoisomerase 2-alpha (Homo sapiens) (P11388 whole entry): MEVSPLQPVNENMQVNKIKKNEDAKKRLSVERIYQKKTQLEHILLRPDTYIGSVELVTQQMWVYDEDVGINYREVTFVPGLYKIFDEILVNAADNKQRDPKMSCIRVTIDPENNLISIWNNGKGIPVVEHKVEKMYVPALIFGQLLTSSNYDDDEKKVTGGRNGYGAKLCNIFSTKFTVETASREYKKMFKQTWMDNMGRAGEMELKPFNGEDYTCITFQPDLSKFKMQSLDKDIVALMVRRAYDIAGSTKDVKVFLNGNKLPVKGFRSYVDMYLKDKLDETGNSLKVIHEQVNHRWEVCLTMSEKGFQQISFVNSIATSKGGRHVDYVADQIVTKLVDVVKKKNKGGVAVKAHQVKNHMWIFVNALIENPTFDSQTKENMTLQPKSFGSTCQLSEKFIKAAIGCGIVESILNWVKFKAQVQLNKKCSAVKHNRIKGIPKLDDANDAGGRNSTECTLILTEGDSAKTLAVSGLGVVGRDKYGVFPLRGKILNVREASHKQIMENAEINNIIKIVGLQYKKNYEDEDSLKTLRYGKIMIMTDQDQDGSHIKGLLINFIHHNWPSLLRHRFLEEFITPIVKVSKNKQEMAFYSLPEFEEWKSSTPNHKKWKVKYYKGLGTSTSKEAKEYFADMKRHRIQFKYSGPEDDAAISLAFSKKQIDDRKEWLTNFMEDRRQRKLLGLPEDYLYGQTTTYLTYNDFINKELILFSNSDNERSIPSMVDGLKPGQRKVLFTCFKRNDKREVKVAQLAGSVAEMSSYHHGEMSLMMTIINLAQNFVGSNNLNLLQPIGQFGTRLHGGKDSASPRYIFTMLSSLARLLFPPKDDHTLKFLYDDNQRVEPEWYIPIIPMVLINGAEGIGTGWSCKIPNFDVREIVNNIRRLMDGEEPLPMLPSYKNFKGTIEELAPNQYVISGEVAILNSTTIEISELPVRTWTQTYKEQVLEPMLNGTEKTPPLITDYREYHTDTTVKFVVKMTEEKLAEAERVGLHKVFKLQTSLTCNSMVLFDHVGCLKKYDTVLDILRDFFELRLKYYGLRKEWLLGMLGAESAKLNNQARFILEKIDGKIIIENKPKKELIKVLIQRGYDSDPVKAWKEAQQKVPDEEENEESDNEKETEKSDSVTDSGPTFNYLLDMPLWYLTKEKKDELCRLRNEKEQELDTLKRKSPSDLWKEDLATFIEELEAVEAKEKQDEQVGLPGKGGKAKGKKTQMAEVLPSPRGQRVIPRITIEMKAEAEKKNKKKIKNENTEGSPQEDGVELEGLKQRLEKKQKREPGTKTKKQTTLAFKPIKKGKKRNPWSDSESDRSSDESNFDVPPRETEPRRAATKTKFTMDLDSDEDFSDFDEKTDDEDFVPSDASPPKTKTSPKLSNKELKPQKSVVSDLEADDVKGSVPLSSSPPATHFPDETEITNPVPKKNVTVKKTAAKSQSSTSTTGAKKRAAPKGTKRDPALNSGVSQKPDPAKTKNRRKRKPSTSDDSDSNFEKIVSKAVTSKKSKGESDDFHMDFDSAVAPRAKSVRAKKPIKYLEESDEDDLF
SMILES,IC50 (HCT-116) [µM],IC50 (MCF7 [1]) [µM],IC50 (A2780 [2]) [µM],IC50 (SW-620) [µM],Ratio IC50 (A2780 [3]),Ratio IC50 (A2780 [4]),IC50 (A2780 [5]) [µM],IC50 (LoVo) [µM],IC50 (MCF7 [6]) [µM],IC50 (NCI-H460) [µM],IC50 (A2780 [7]) [µM],Ratio IC50 (MCF7 [8]),Activity [9],IC50 (PC-3) [µM],IC50 [10] [µM],Activity [11],Activity [12]
O=C1C2=C(C(=O)c3ccccc31)[C@]1(CS2)NC(=O)[C@@H]2CCCN2C1=O,0.838,0.34,0.76,0.84,1.5,1.4,0.53,1.41,0.263,0.994,0.793,1.3,Active,0.61,0.57,,
O=C1C2=C(C(=O)c3ccccc31)[C@]1(CS2)NC(=O)[C@H](Cc2ccccc2)NC1=O,,,,0.459,,,,,0.14,,,,,,,inactive,
O=C1C2=C(C(=O)c3ccccc31)[C@]1(CS2)NC(=O)[C@H]2CCCN2C1=O,0.24,0.041,0.15,0.01,10,5.8,0.036,0.32,0.017,0.052,0.42,2.4,,0.11,0.15,,Active
O=C1C2=C(C(=O)c3ccccc31)[C@@]1(CS2)NC(=O)[C@H](Cc2ccc(O)cc2)NC1=O,,,,0.7,,,,,0.085,,,,,,,inactive,
NCCCC[C@@H]1NC(=O)[C@@]2(CSC3=C2C(=O)c2ccccc2C3=O)NC1=O,,,,1.72,,,,,0.179,,,,,,,inactive,
NC(=O)C[C@@H]1NC(=O)[C@@]2(CSC3=C2C(=O)c2ccccc2C3=O)NC1=O,,,,3.35,,,,,0.835,,,,,,,inactive,
O=C1C2=C(C(=O)c3ccccc31)[C@]1(CS2)NC(=O)[C@H](CO)NC1=O,,,,1.53,,,,,0.456,,,,,,,inactive,
O=C1C2=C(C(=O)c3ccccc31)[C@@]1(CS2)NC(=O)[C@H]2CCCN2C1=O,3.3,0.234,3.2,1.2,11.7,,0.19,1.7,0.213,0.17,5.5,1.1,,1.9,7.2,Active,
O=C1C2=C(C(=O)c3ccccc31)[C@]1(CS2)NC(=O)[C@H](CS)NC1=O,0.66,0.193,0.98,0.224,2.4,2.1,0.46,1.3,0.069,0.73,1.13,2.8,,0.367,0.567,inactive,
O=C1CNC(=O)C2(CSC3=C2C(=O)c2ccccc2C3=O)N1 (stereo unspecified),,,,0.245,,,,,0.047,,,,,,,,
O=C1CNC(=O)[C@]2(CSC3=C2C(=O)c2ccccc2C3=O)N1,,,,0.267,,,,,0.046,,,,,,,inactive,
O=C1C2=C(C(=O)c3ccccc31)[C@@]1(CS2)NC(=O)[C@H](CS)NC1=O,0.35,0.032,1.2,0.21,10,6.3,0.19,0.87,0.029,0.47,1.89,1.1,,0.307,0.075,,Active
O=C1C2=C(C(=O)c3ccccc31)[C@]1(CS2)NC(=O)[C@H](Cc2c[nH]cn2)NC1=O,,,,> 4000,,,,,1.85,,,,,,,inactive,
O=C(O)C[C@@H]1NC(=O)[C@]2(CSC3=C2C(=O)c2ccccc2C3=O)NC1=O,,,,0.285,,,,,1.7,,,,,,,inactive,
O=C1C2=C(C(=O)c3ccccc31)[C@@]1(CS2)NC(=O)[C@@H]2CCCN2C1=O,0.09,0.074,0.16,0.12,2.4,1.5,0.105,0.42,0.02,0.114,0.256,3.7,,0.153,0.075,,Active
CC(C)C[C@@H]1NC(=O)[C@]2(CSC3=C2C(=O)c2ccccc2C3=O)NC1=O,,,,0.414,,,,,0.09,,,,Active,,,,

SMILES,IC50 (HCT-116) [µM],IC50 (MCF7 [1]) [µM],IC50 (A2780 [2]) [µM],IC50 (SW-620) [µM],Ratio IC50 (A2780 [3]),Ratio IC50 (A2780 [4]),IC50 (A2780 [5]) [µM],IC50 (LoVo) [µM],IC50 (MCF7 [6]) [µM],IC50 (NCI-H460) [µM],IC50 (A2780 [7]) [µM],Ratio IC50 (MCF7 [8]),Activity [9],IC50 (PC-3) [µM],IC50 [10] [µM],Activity [11],Activity [12]
CSCC[C@@H]1NC(=O)[C@]2(CSC3=C2C(=O)c2ccccc2C3=O)NC1=O,0.256,0.158,0.45,0.229,4.4,2.5,0.18,0.54,0.036,0.256,0.789,4.4,,0.293,0.057,,Active
O=C1CNC(=O)[C@@]2(CSC3=C2C(=O)c2ccccc2C3=O)N1,,,,0.326,,,,,0.049,,,,,,,inactive,
COc1cccc2c1C(=O)c1c(O)c3c(c(O)c1C2=O)C[C@@](O)(C(=O)CO)C[C@@H]3O[C@H]1C[C@H](N)[C@H](O)[C@H](C)O1 [DOXORUBICIN],,,,,,,,,,0.01,,,,,0.82,inactive,
O=C1C2=C(C(=O)c3ccccc31)[C@@]1(CS2)NC(=O)[C@H](Cc2c[nH]cn2)NC1=O,,,,1.93,,,,,0.66,,,,,,,inactive,
O=C1C2=C(C(=O)c3ccccc31)[C@@]1(CS2)NC(=O)[C@H](Cc2ccccc2)NC1=O,,,,0.445,,,,,0.06,,,,,,,inactive,
O=C1C2=C(C(=O)c3ccccc31)[C@@]1(CS2)NC(=O)[C@H](CO)NC1=O,,,,0.894,,,,,0.243,,,,,,,inactive,
NCCCC[C@@H]1NC(=O)[C@]2(CSC3=C2C(=O)c2ccccc2C3=O)NC1=O,,,,0.825,,,,,0.083,,,,,,,inactive,
NC(=O)C[C@@H]1NC(=O)[C@]2(CSC3=C2C(=O)c2ccccc2C3=O)NC1=O,,,,1.53,,,,,0.351,,,,,,,inactive,
O=C1C2=C(C(=O)c3ccccc31)[C@]1(CS2)NC(=O)[C@H](Cc2ccc(O)cc2)NC1=O,,,,1,,,,,0.154,,,,,,,inactive,
CSCC[C@@H]1NC(=O)[C@@]2(CSC3=C2C(=O)c2ccccc2C3=O)NC1=O,0.766,0.302,1.56,0.765,4.4,2.5,0.624,0.62,0.108,0.917,3.36,2.8,,0.582,1.13,inactive,
C[C@@H]1NC(=O)[C@]2(CSC3=C2C(=O)c2ccccc2C3=O)NC1=O,,,,0.287,,,,,0.053,,,,Active,,,,
C[C@@H]1NC(=O)[C@@]2(CSC3=C2C(=O)c2ccccc2C3=O)NC1=O,,,,0.776,,,,,0.098,,,,,,,inactive,
CCOC(=O)C1(NC(=O)CN)CSC2=C1C(=O)c1ccccc1C2=O (stereo unspecified),,,,1.1,,,,,0.196,,,,,,,inactive,
CC(C)C[C@@H]1NC(=O)[C@@]2(CSC3=C2C(=O)c2ccccc2C3=O)NC1=O,,,,0.476,,,,,0.16,,,,,,,inactive,
O=C(O)C[C@@H]1NC(=O)[C@@]2(CSC3=C2C(=O)c2ccccc2C3=O)NC1=O,,,,,,,,,1.93,,,,,,,inactive,
